Results on 14 compounds are retold here after ChEMBL document CHEMBL1137196, “Non-peptide oxytocin agonists” (Bioorg Med Chem Lett, 2004).

The target in one test is T1, Oxytocin receptor (Homo sapiens, UniProt P30559).
T1 sequence (P30559 whole entry): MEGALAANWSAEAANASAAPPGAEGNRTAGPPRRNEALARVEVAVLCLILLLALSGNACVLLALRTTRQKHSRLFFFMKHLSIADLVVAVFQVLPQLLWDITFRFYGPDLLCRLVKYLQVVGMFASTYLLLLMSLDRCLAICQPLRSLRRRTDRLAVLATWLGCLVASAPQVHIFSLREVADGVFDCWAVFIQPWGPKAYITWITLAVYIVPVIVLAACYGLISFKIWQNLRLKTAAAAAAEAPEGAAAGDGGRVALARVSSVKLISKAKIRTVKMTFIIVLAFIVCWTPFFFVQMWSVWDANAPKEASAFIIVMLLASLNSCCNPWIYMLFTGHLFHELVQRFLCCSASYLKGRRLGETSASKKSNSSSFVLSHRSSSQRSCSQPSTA
Put plainly: Effective concentration for human Oxytocin receptor. Put shortly: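 CHO cells kept in phenol red-free DMEM with penicillin and 10% foetal calf serum, dual-transfected with human OT receptor and NFAT-luciferase constructs, then grown 24 h at 37°C/5% CO2 before and after plating. Compounds were diluted from 10 mM DMSO stocks (0.1% DMSO final). Luciferase was read after 5 h at 37°C. EC50 came from a 4-parameter logistic fit; mean ± SD (n≥3), or mean ± range where n=2.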

In a further test the target is Vasopressin V2 receptor (Homo sapiens, UniProt P30518). Put plainly: Effective concentration for human Vasopressin V2 receptor. Put shortly: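 293 cells in phenol red-free DMEM with penicillin and 10% foetal calf serum were dual-transfected with V2 receptor and CRE-luciferase constructs, then grown 24 h at 37°C/5% CO2 before and after plating. Compounds came from 10 mM DMSO stocks (0.1% DMSO final). Luciferase was measured after 5 h at 37°C. EC50 from a 4-parameter logistic fit; mean ± SD (n≥3), or mean ± range where n=2.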

Test [1] has as its target Oxytocin receptor (Homo sapiens) (UniProt P30559). The experiment in a line: Agonist activity against Oxytocin receptor relative to oxytocin at 3 uM.

Sequence of Vasopressin V2 receptor (P30518 whole entry): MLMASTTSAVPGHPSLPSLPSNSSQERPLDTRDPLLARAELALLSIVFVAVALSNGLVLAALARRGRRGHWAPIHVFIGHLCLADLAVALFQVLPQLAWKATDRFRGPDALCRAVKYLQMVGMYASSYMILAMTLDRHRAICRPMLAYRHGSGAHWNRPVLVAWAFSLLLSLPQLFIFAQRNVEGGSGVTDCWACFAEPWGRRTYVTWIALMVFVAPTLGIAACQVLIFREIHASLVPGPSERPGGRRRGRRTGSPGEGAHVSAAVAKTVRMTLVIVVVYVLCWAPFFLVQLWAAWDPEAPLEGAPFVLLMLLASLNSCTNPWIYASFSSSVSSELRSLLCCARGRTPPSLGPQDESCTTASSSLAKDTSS

A word on the EC50: it is the concentration needed to bring the measured effect to its halfway point. The low end stands for an effect from little substance, the high end for a need for much substance. Turning to `Cc1cc(C(=O)N2CCCCc3sccc32)ccc1CNC(=O)N1CCC[C@H]1C(=S)N1CCCN(C)CC1`, the EC50 at Oxytocin receptor was 640 nM; on Vasopressin V2 receptor it was 890 nM.

Consider `CO[C@@H]1C[C@@H](C(=S)N2CCCN(C)CC2)N(C(=O)NCc2ccc(C(=O)N3CCCCc4sccc43)cc2Cl)C1`, for which the values for the EC50 at Oxytocin receptor and at Vasopressin V2 receptor were 430 nM and 230 nM, respectively. With `Cc1ccn(-c2ccc(C(=O)N3Cc4cccn4Cc4ccccc43)c(Cl)c2)n1`, in test [1], the Relativity is less than 10%. On to `Cc1cc(C(=O)N2Cc3cnn(C)c3Nc3ccccc32)ccc1CNC(=O)N1CCC[C@H]1C(=S)N1CCCN(C)CC1`, for which the EC50 on Oxytocin receptor is 33 nM; on Vasopressin V2 receptor it was 850 nM. For the compound `CO[C@@H]1C[C@@H](C(=O)N2CCCN(C)CC2)N(C(=O)NCc2ccc(C(=O)N3CCCCc4sccc43)cc2Cl)C1`, the EC50 was determined as 2800 nM at Oxytocin receptor and 1300 nM at Vasopressin V2 receptor.

`CO[C@@H]1C[C@@H](C(=O)N2CCC(N3CCCCC3)CC2)N(C(=O)NCc2ccc(C(=O)N3CCCCc4sccc43)cc2Cl)C1`: the results for the EC50 at Oxytocin receptor and at Vasopressin V2 receptor were 2200 nM and 1200 nM, respectively. The like results for `CO[C@@H]1C[C@@H](C(=O)NCCc2ccccn2)N(C(=O)NCc2ccc(C(=O)N3CCCCc4sccc43)cc2Cl)C1` were, in that order, 1500 nM and 570 nM. `CC(C)NC(=O)C[C@H]1CCCN(C(=O)c2ccc(N3CCCC3)cc2Cl)c2ccccc21`: in test [1], the Relativity is less than 10%.

As for `CO[C@@H]1C[C@@H](C(=S)N2CCC(N3CCCC3)CC2)N(C(=O)NCc2ccc(C(=O)N3CCCCc4sccc43)cc2Cl)C1`, the EC50 on Oxytocin receptor was 480 nM; at Vasopressin V2 receptor it was 100 nM. The like results for `CO[C@@H]1C[C@@H](C(=O)N2CCC(N3CCCC3)CC2)N(C(=O)NCc2ccc(C(=O)N3CCCCc4sccc43)cc2Cl)C1` were, in that order, 2300 nM and 1100 nM. Regarding `CO[C@@H]1C[C@@H](C(=O)NCCN(C)C)N(C(=O)NCc2ccc(C(=O)N3CCCCc4sccc43)cc2Cl)C1`, the EC50 is greater than 10000 nM on Oxytocin receptor and 1800 nM at Vasopressin V2 receptor. The like results for `CO[C@@H]1C[C@@H](C(=S)NCCc2ccccn2)N(C(=O)NCc2ccc(C(=O)N3CCCCc4sccc43)cc2Cl)C1` were, in that order, 470 nM and 200 nM. The like results for `CN1CCCN(C(=S)[C@@H]2CCCN2C(=O)NCc2ccc(C(=O)N3CCCCc4sccc43)cc2Cl)CC1` were, in that order, 810 nM and 1800 nM. For `Cc1cc(C(=O)N2CCCCc3ccccc32)ccc1CNC(=O)NCC(=O)N(C)C`, in test [1], the Relativity amounted to 33%.
